Measured values: ChEMBL document CHEMBL4834479, “Discovery of the first chemical tools to regulate MKK3-mediated MYC activation in cancer” (Bioorg Med Chem, 2021)
pIC50: −log10 of the molar value. Calls of active or inactive are those of the source. The calls are words filed in the database; no cut-off is given here.

Assays:
[1] = target: T1, MAP2K3/Myc proto-oncogene protein (Homo sapiens, UniProt P01106+P46734); test: Disruption of interaction between human recombinant GST-tagged MKK3/VF-tagged MYC expressed in HEK293T cells measured after 2 hrs by TR-FRET assay; assay type: cell-based
HCT-116 [2] = test: Inhibition of cell migration in human HCT-116 cells measured after 18 hrs by scratch wound healing assay; assay type: functional, cell-based; conditions: dose 0.75-3 µM
How it was run: (§1)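 Confluent HCT116 monolayers were wounded, washed with fresh medium, and given medium with compound at set concentrations or DMSO. Live-cell imaging scanned every 2 h over 18 h, with relative wound density as the read-out. Four replicates were run.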

HCT-116 [3] = test: Inhibition of cell migration in human HCT-116 cells at 0.75 to 3 uM by scratch wound healing assay; assay type: functional, cell-based; conditions: dose 0.75-3 µM, TDE = time-dependent effect
[4] = target: T2, MAP2K3/Myc proto-oncogene protein (Homo sapiens) (UniProt P46734+P01106); test: Disruption of MKK3/MYC protein-protein interaction in human HCT-116 cells assessed as decrease in MYC level at 0.5 to 10 uM measured by western blot assay; assay type: cell-based; conditions: dose 0.5-10 µM
HCT-116 [5] = test: Cytotoxicity against human HCT-116 cells assessed as reduction in cell viability measured after 72 hrs by Alamar blue assay; assay type: functional, cell-based; conditions: HCT-116, 72 h
How it was run: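 HCT116 cells in DMEM with 10% FBS at 37 °C, 5% CO2, seeded and treated next day with compound or DMSO. After 72 h, CellTiter-Blue reagent was added for 2 h at 37 °C and fluorescence read at 560 ex/590 em. Background came from medium-only wells, and viability was taken relative to DMSO control.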

[6] = target: T2, MAP2K3/Myc proto-oncogene protein (Homo sapiens); test: Disruption of MKK3/MYC protein-protein interaction in human HCT-116 cells assessed as decrease in CDK4 level at 0.5 to 10 uM measured by western blot assay; assay type: cell-based; conditions: dose 0.5-10 µM
[7] = target: T2, MAP2K3/Myc proto-oncogene protein (Homo sapiens); test: Disruption of MKK3/MYC protein-protein interaction in human MDA-MB-468 cells assessed as decrease in PDL1 level at 1 to 20 uM measured by western blot assay; assay type: cell-based; conditions: dose 1-20 µM
[8] = target: T2, MAP2K3/Myc proto-oncogene protein (Homo sapiens); test: Disruption of MKK3/MYC protein-protein interaction in human MDA-MB-468 cells assessed as decrease in CDK4 level at 1 to 20 uM measured by western blot assay; assay type: cell-based; conditions: dose 1-20 µM
[9] = target: T2, MAP2K3/Myc proto-oncogene protein (Homo sapiens); test: Disruption of MKK3/MYC protein-protein interaction in human HCT-116 cells assessed as decrease in PDL1 level at 0.5 to 10 uM measured by western blot assay; assay type: cell-based; conditions: dose 0.5-10 µM
[10] = target: T2, MAP2K3/Myc proto-oncogene protein (Homo sapiens); test: Disruption of MKK3/MYC protein-protein interaction in human MDA-MB-468 cells transfected with VF-tagged MKK3 assessed as inhibition of MYC transcriptional activity measured after 12 hrs by […] reporter assay; assay type: cell-based; conditions: dose 0.5-5 µM
How it was run: (§2)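 Cells were transfected with Venus-Flag-MKK3 or Venus-Flag vector plus a firefly luciferase reporter carrying three MYC E-box sites (or a mutant E-box control) and a Renilla normalization vector. Compound in DMSO (0.5–5 µM, 0.1% DMSO final) was added 36 h post-transfection and cells were incubated 12 h more. Dual-luciferase read-out: firefly/Renilla ratio, then wild-type over mutant E-box fold.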

HEK293T = test: Disruption of interaction between human recombinant GST-tagged MKK3/VF-tagged p38 expressed in HEK293T cells at 50 uM incubated for 30 mins by GST pull-down assay; assay type: cell-based
How it was run: (§3)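 GST- and Venus-Flag-tagged human proteins were co-expressed in HEK293T cells for 48 h and lysed in 1% NP-40 buffer (HEPES pH 7.5) at 4 °C. Cleared lysates were pre-incubated 30 min with 50 µM compound or DMSO, then 75 min with glutathione sepharose. Beads were washed three times, eluted in SDS loading buffer, and analysed by Western blot.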

MDA-MB-468 = test: Inhibition of Renilla luciferase activity expressed in human MDA-MB-468 cells assessed as decrease in luminescence at 10 uM measured after 12 hrs by luminescence assay; assay type: cell-based
How it was run: (§4)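 Renilla luciferase luminescence was compared between cells treated with 10 µM compound and DMSO control, within the dual-luciferase MYC reporter set-up, using a 12 h compound incubation.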

[11] = target: c-Myc/c-Max (Homo sapiens) (UniProt P01106+P61244); test: Disruption of interaction between human recombinant GST-tagged MAX/VF-tagged MYC expressed in HEK293T cells at 50 uM incubated for 30 mins by GST pull-down assay; assay type: cell-based; how it was run: as §3
[12] = target: T3, Dual specificity mitogen-activated protein kinase kinase 3 (Homo sapiens) (UniProt P46734); test: Inhibition of MKK3 in human HEK293T cells assessed as inhibition of p38 phosphorylation by western blot analysis; assay type: cell-based
T3 sequence (whole entry): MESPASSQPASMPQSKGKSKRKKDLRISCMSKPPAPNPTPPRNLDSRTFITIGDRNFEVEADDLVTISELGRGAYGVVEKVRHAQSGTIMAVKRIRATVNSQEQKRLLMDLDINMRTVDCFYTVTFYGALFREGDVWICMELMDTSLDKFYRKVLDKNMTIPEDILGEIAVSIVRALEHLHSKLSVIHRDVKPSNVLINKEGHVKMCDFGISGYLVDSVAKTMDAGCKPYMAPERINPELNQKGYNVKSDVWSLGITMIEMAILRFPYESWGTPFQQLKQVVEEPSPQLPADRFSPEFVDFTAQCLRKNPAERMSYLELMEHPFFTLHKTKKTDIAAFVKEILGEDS

HCT-116 [13] = test: Inhibition of cell migration in human HCT-116 cells assessed as relative wound density at 3 uM measured after 18 hrs by scratch wound healing assay (reference value: 20%); assay type: functional; parameters: scale not given: the % may be the effect or the level left; how it was run: as §1
[14] = target: T2, MAP2K3/Myc proto-oncogene protein (Homo sapiens); test: Disruption of interaction between human recombinant GST-tagged MKK3/VF-tagged MYC expressed in HEK293T cells at 50 uM incubated for 30 mins by GST pull-down assay; assay type: cell-based; how it was run: as §3
[15] = target: T2, MAP2K3/Myc proto-oncogene protein (Homo sapiens); test: Disruption of interaction between human recombinant GST-tagged MKK3 expressed in HEK293T cells/MYC in human HCT116 cells incubated for 30 mins by GST pull-down assay; assay type: cell-based; conditions: dose 2-5 µM
[16] = target: T1, MAP2K3/Myc proto-oncogene protein; test: Disruption of interaction between human recombinant GST-tagged MKK3 (1 to 210 residues)/VF-tagged MYC expressed in HEK293T cells measured after 2 hrs by TR-FRET assay; assay type: cell-based
HCT-116 [17] = test: Inhibition of Renilla luciferase activity expressed in human HCT-116 cells assessed as decrease in luminescence at 10 uM measured after 12 hrs by luminescence assay; assay type: cell-based; how it was run: as §4
[18] = target: T2, MAP2K3/Myc proto-oncogene protein (Homo sapiens); test: Disruption of MKK3/MYC protein-protein interaction in human MDA-MB-468 cells assessed as decrease in MYC level at 1 to 20 uM measured by western blot assay; assay type: cell-based; conditions: dose 1-20 µM
[19] = target: T2, MAP2K3/Myc proto-oncogene protein (Homo sapiens); test: Disruption of interaction between human recombinant GST-tagged MKK3/VF-tagged MYC expressed in HEK293T cells at 20 uM measured after 2 hrs by TR-FRET assay; assay type: cell-based
[20] = target: T2, MAP2K3/Myc proto-oncogene protein (Homo sapiens); test: Disruption of MKK3/MYC protein-protein interaction in human HCT-116 cells transfected with VF-tagged MKK3 assessed as inhibition of MYC transcriptional activity at 0.5 to 2 uM measured after 12 hrs by […] reporter assay; assay type: cell-based; conditions: dose 0.5-2 µM; how it was run: as §2
[21] = target: T1, MAP2K3/Myc proto-oncogene protein; test: Disruption of interaction between human recombinant GST-tagged MKK3/His-tagged MYC HLH LZ domain measured after 2 hrs by TR-FRET assay; assay type: protein assay
[22] = target: T2, MAP2K3/Myc proto-oncogene protein (Homo sapiens); test: Disruption of interaction between human recombinant GST-tagged MKK3/VF-tagged MYC expressed in HEK293T cells up to 100 uM measured after 2 hrs by TR-FRET assay; assay type: cell-based; conditions: dose microM <=100, time 2.0 hrs
[23] = target: DNA (cytosine-5)-methyltransferase 1 (Homo sapiens, UniProt P26358); test: Inhibition of DNMT (unknown origin) by densitometric analysis
DNA (cytosine-5)-methyltransferase 1, sequence (P26358 whole entry): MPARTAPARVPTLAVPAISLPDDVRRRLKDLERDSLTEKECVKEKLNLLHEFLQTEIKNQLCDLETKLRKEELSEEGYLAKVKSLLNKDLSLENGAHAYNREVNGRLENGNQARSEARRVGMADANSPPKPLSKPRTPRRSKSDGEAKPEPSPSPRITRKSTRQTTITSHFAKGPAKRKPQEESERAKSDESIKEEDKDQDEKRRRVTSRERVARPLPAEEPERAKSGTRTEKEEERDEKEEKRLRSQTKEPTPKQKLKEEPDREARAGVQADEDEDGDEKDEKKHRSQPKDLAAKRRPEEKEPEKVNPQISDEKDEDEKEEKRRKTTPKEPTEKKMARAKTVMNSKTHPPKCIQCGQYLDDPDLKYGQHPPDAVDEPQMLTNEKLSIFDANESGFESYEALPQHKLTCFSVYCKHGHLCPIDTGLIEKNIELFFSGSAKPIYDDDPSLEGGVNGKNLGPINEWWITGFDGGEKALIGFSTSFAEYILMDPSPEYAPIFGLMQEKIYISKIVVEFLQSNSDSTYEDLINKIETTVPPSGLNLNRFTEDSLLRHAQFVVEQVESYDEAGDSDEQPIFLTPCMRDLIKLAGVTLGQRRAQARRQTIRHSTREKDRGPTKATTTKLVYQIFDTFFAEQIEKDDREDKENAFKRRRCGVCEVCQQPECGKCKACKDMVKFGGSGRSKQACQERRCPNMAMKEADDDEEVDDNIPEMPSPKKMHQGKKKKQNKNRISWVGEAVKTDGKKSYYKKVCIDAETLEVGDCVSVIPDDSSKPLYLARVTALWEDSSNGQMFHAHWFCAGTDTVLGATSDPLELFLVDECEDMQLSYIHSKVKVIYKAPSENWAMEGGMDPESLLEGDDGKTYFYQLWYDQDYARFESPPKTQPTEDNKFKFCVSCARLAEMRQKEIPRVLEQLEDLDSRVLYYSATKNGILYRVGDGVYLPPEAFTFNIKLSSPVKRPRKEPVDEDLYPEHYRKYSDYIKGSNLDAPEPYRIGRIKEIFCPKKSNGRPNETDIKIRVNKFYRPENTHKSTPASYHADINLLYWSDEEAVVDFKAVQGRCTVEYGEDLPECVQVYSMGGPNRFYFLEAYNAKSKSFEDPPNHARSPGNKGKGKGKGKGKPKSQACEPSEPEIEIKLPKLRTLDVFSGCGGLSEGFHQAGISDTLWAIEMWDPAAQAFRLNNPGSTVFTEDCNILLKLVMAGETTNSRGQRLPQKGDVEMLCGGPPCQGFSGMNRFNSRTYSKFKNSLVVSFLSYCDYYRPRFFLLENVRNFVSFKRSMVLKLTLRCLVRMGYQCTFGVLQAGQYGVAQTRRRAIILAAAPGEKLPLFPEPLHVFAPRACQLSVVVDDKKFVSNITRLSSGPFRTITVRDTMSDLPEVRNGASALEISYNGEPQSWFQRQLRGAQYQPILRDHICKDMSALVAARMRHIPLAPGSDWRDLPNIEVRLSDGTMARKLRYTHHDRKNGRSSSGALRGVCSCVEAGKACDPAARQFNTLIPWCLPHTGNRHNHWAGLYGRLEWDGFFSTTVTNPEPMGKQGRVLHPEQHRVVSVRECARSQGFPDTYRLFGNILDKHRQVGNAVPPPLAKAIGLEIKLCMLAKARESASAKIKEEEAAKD

T1 sequence (P01106 whole entry, one chain of several): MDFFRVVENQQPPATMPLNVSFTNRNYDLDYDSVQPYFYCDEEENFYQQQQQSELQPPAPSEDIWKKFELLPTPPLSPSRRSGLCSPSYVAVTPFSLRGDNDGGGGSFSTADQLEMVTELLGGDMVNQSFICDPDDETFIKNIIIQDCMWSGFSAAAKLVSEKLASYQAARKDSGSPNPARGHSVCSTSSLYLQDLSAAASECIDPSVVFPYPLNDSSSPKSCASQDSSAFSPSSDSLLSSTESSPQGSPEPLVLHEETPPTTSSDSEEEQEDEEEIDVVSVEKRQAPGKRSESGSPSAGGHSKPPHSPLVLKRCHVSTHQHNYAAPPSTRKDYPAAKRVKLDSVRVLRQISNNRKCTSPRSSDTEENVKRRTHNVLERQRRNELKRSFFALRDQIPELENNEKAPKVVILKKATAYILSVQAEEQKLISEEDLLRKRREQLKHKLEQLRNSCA
T2 sequence (P01106 whole entry, looked up, one chain of several): as the sequence (P01106 whole entry, one chain of several) above
c-Myc/c-Max (Homo sapiens), sequence (P01106 whole entry): as the sequence (P01106 whole entry, one chain of several) above
c-Myc/c-Max (Homo sapiens), sequence (P61244 2-160 partner limits assumed): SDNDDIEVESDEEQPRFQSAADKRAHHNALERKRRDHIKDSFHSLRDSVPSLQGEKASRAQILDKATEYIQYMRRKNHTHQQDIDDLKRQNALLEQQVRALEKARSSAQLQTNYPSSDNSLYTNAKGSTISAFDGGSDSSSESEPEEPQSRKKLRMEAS

CC(C)c1cc(C(C)C)c(CC(=O)NS(=O)(=O)Oc2c(C(C)C)cccc2C(C)C)c(C(C)C)c1 [AVASIMIBE]
pIC50 [1]: 4.19

Cc1cc(Nc2ccc(NC(=O)c3ccc(Nc4ccnc5ccccc45)cc3)cc2)nc(N)n1
inhibition (HCT-116 [2]): Dose-Dependent Effect | inhibition (HCT-116 [3]): Tde | Activity [4]: Active | pIC50 (HCT-116 [5]): 5.49 | Activity [6]: Active | Activity [7]: Active | Activity [8]: Active | Activity [9]: Active | Activity [10]: Dose-Dependent Effect | pIC50 [1]: 5.07 | Activity (HEK293T): inactive | inhibition (MDA-MB-468): inactive | Activity [11]: inactive | inhibition [12]: inactive | Activity (HCT-116 [13]): 8% | Activity [14]: Active | Activity [15]: Dose-Dependent Effect | pIC50 [16]: 5.42 | inhibition (HCT-116 [17]): inactive | Activity [18]: Active | inhibition [19]: 37% | Activity [20]: Dose-Dependent Effect | pIC50 [21]: 5.01

Cc1cc2c(C(C)C)c(O)c(O)c(C=O)c2c(O)c1-c1c(C)cc2c(C(C)C)c(O)c(O)c(C=O)c2c1O
Activity [22]: inactive | inhibition [19]: 31%

O=C(O)C1=CC(=C(c2ccc(O)c(C(=O)O)c2)c2ccc(O)c(C(=O)O)c2)C=CC1=O [AURINTRICARBOXYLIC ACID]
pIC50 [1]: 4.85 | inhibition [19]: 58%

O=C(O)[C@H](Cc1c[nH]c2ccccc12)N1C(=O)c2ccccc2C1=O
Activity [4]: inactive | Activity [6]: inactive | pIC50 [23]: 6.94 | Activity [9]: inactive | Activity [22]: inactive | Activity [20]: inactive
